# Hits are enriched below; roughly 1.8% of the tested compounds scored in any of these assays.
# Efflux pump mplx = inhibitors of Candida efflux pumps in yeast, primary screen, S. cerevisiae, Nile Red, multiplex. 330,000 compounds, 0.44% hits. AID 485275, 2010. inhibition, % at 10 µM. S. cerevisiae Candida pump triplex;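 active = plate passing quality check with inhibition over a set limit, or well fluorescence over plate mean plus 4 SD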;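 also: Nile Red retained in pooled yeast measured as flow cytometry median fluorescence; higher means more Nile Red kept so more efflux inhibition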
# C2C12 statin = suppressors of statin myotoxicity in C2C12 myotubes, primary screen, cell-based, single point, plate reader; C2C12 myotubes + simvastatin, ATP luminescence, 48 h; scaled: DMSO 0, geranylgeraniol control 100; rescue of ATP level, % at 7.49 µM; 330,000 compounds, 0.78% hits; AID 602340, 2012;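 active = mean ATP rescue above about 67%, or every replicate alone reaching that limit, limit read from the data, passing the limit was not always enough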;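 also: myotubes were challenged with 10 µM simvastatin during compound exposure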
# Cneo AK release = Cryptococcus neoformans cell lysis inducers, primary screen, AK release luminescence, single concentration; AID 651654, 2012; 360,000 compounds, 0.2% hits; lysis activity, % at 15 µM; C. neoformans lysis, adenylate kinase release luminescence, 4 h; normalised: neutral wells 0, clomiphene wells 100;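 active = mean lysis activity across replicates of at least 80%, whatever share of replicates individually reach that level; inactive = mean lysis activity below 80%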
#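 read-out = cell lysis signal | test system = log-phase Cryptococcus neoformans yeast cells | input = cells at 5 × 10^6 per mL | medium = fresh YPD growth medium | signal = luminescent adenylate kinase detection reagent | timing = 4 h at 37 °C static, read 1 h later | dosing = single dose | controls = Clomiphene as positive lysis control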
# SUMO Mot1 rescue = yeast Mot1-301 growth rescue at high temperature, primary screen, SUMOylation pathway inhibitor project, S. cerevisiae, ATP luminescence, 38.5C | S. cerevisiae Mot1-301 growth rescue; percent above DMSO median, 100 means doubled | growth rescue, % at 18.8 µM | 320,000 compounds, 1% hits;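 active = every valid replicate shows activation above 250% relative to neutral control wells; inactive = the rest, any valid replicate at or below 250%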
# Yeast Mot1 SUMO = growth restoration of Mot1-301 yeast on galactose, dose response, SUMO pathway inhibitor project, whole organism, S. cerevisiae, ATP luminescence, cherry-picked samples. shares compounds with SUMO Mot1 rescue. S. cerevisiae Mot1-301 galactose growth, 24 h; -100 = growth of slx-deleted rescue strain. growth activity, percent, % at 42 µM. 2,300 tested, under 10 active. AID 493004, 2010;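 active = Signal drops as the depositor expects, and the fitted half-maximal dose is no more than ten times the top valid tested dose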;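 also: more negative values mean stronger growth rescue toward the control strain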
# A number is an active result; . = inactive; / = no result given; + = active, no number.
SMILES,Efflux pump mplx,C2C12 statin,Cneo AK release,SUMO Mot1 rescue,Yeast Mot1 SUMO
NS(=O)(=O)c1ccc(CCNC(=O)CN2CCN(c3ccc(F)cc3)CC2)cc1,.,/,.,650,.
O=S(=O)(Nc1ccccc1)c1ccc(F)cc1,.,/,.,.,/
Clc1ccc(CNCc2cccs2)cc1Cl,.,/,.,362.8,.
CCCCOc1ccc(C(O)(CCN2CCOCC2)c2ccccc2)cc1 (centres undefined),.,.,.,.,/
Cc1ccccc1NC(=O)Cn1c(=O)oc2ccccc21,.,.,.,.,/
COc1cccc(/C=C2/C(=O)NN(c3ccc(Br)cc3)C2=O)c1O,.,.,.,528,.
COC(=O)c1cc2c(s1)-c1ccc(OC)cc1CC2,.,/,/,477,.
COc1cccc(C(=O)N2CCN(S(=O)(=O)Cc3ccccc3)CC2)c1OC,.,/,.,530,.
O=C(/C=C/c1ccccc1)NCC1(c2ccccc2)CCOCC1,.,.,.,.,/
COc1ccc(Br)cc1CNCCSc1nnnn1C,.,.,.,.,/
O=C(OCc1cccc2ccccc12)C1CC(=O)N(c2ccccc2)C1 (centres undefined),.,.,.,.,/
CSc1nncc(/C(C)=N\Nc2cccc(C)c2)n1,.,.,.,365.8,.
Cn1c(CN2CCOCC2)nnc1SCC(=O)Nc1cc(Cl)ccc1Cl,.,.,.,611,.
COCCCNC(=O)CN1C(=O)COc2ccc(S(=O)(=O)N3CCOCC3)cc21,.,.,.,/,/
Cc1ccc(SCCC(=O)Nc2ccc(OCc3ccccc3)cc2)cc1,.,.,/,968,.
COc1cc(/C=C/C(=O)NC(C)C2CC3CCC2C3)cc(OC)c1OC (centres undefined),.,.,.,.,/
CC1(C)Cc2nc3sc4c(OCc5ccccc5)ncnc4c3cc2CO1,.,73.7,.,+,.
Cc1cc(C)c(S(=O)(=O)c2cc(F)ccc2C)c(Cl)n1,.,.,.,.,/
CC(=O)N/C(=C\c1ccccc1)C(=O)OCC(=O)c1ccccc1,.,.,.,679,.
Nn1c(SCc2cc([N+](=O)[O-])cc3c2OCOC3)nnc1-c1ccccn1,.,/,/,531,.
O=C(c1ccc2c(c1)OCO2)N1CC[C@H]2[C@H](CO)Nc3ccc(-c4ccc(F)cc4)cc3[C@H]21,/,.,.,/,/
CCOc1cccc2cc(-c3cn4cc(C)ccc4n3)c(=O)oc12,.,.,.,.,/
CCN(CC)S(=O)(=O)c1ccc(C(=O)NCCc2cc3c(OC)ccc(OC)c3[nH]c2=O)cc1,.,/,/,438,.
C=CCOc1ccccc1CN1CCCC(CCC(=O)N(C)CCc2ccccn2)C1 (centres undefined),.,.,.,682,.
O=C(Nc1ccccc1F)N1C[C@@H]2[C@H](c3ccccc31)[C@@H](CO)N2C(=O)C1CCOCC1,/,.,.,/,/
SMILES,Efflux pump mplx,C2C12 statin,Cneo AK release,SUMO Mot1 rescue,Yeast Mot1 SUMO
CN1/C(=C\C(=O)COC(=O)c2nccnc2N)C(C)(C)c2ccccc21,.,.,.,.,/
c1ccc(-c2cc3ccccc3cn2)cc1,.,.,.,372,.
CC(C)C#Cc1cnc2c(c1)C(=O)N([C@@H](C)CO)C[C@H](C)[C@H](CN(C)C(=O)c1cccc(F)c1)O2,/,.,.,/,/
O=[N+]([O-])c1ccc(N/N=C/c2cccc(O)c2)cc1,.,.,.,484,.
CC(=O)c1ccccc1C(=O)N1CCCC(N2CCN(Cc3ccc4c(c3)OCO4)CC2)C1 (centres undefined),.,/,.,360.3,.
Cc1nn(CC(N)=O)c(=O)c2ccccc12,.,/,/,482,.
CC=Cc1ccc2n(c1=O)C[C@H]1[C@H](CO)[C@@H](C(=O)NCCCN3CCOCC3)[C@@H]2N1Cc1cocn1 (mixture of isomers),/,.,.,/,/
O=C(NCC(c1cccs1)N1CCOCC1)c1ccccc1NS(=O)(=O)c1cc([N+](=O)[O-])ccc1Cl (centres undefined),.,.,/,504.1,.
COc1cccc(NC(=O)Nc2ccc3c(c2)C(=O)N(C)[C@@H]2CC[C@H](CC(=O)O)O[C@H]2CO3)c1,/,.,.,/,/
C(=N\N1CCN(C2c3ccccc3-c3ccccc32)CC1)/c1ccncc1,.,/,/,+,.
Cc1cccc(S(=O)(=O)N2C[C@H]3[C@@H](c4ccccc42)[C@@H](CO)N3Cc2cccnc2)c1,/,.,.,/,/
Cc1ccccc1NC(=S)Nn1cnnc1,.,.,.,.,/
COc1ccccc1NC(=O)N1CCN(c2ccc(F)cc2)CC1,.,.,.,.,/
Cc1ccnc(NC(=S)NC(=O)c2cncc(Br)c2)c1,.,/,/,.,/
COc1ccc(C)cc1NC(=O)C12CCC(C)(C(=O)O1)C2(C)C (centres undefined),.,.,.,461,.
O=C(c1ccncc1)N(Cc1ccccc1)Cc1nc2ccccc2c(=O)[nH]1,.,.,.,414,.
Cc1ccc(NC(=O)Cn2sc3nc(C)cc(C)c3c2=O)c(Cl)c1,.,/,.,559,.
CCS(=O)(=O)N[C@H]1C=C[C@@H](CC(=O)Nc2ccc(-c3ccccc3)cc2)O[C@H]1CO,/,.,.,/,/
COc1ccc(CONc2ncnc3nonc23)cc1[N+](=O)[O-],.,/,/,.,/
CNC[C@H]1OCCCC[C@H](C)Oc2ccc(NS(=O)(=O)c3ccc(Cl)cc3)cc2C(=O)N([C@@H](C)CO)C[C@H]1C,/,.,.,/,/
COc1ccc(S(=O)(=O)Nc2ccc3c(c2)C(=O)N([C@@H](C)CO)C[C@@H](C)[C@@H](CN(C)S(=O)(=O)c2ccc(Cl)cc2)O3)cc1,/,.,.,/,/
CC(=O)N[C@@H]1C=C[C@@H](CC(=O)NCC2CCCCC2)O[C@@H]1CO,/,.,.,/,/
CN(c1ccccc1)S(=O)(=O)c1ccc(C(=O)NCC2CCCO2)cc1 (centres undefined),.,.,.,451,.
O=C(NC12CC3CC(CC(C3)C1)C2)c1ccc(-c2ccc(Br)cc2)o1,.,/,/,.,/
O=C(NN1C(=O)c2ccccc2C1=O)C1CC2CCC1C2 (centres undefined),.,.,/,.,/
SMILES,Efflux pump mplx,C2C12 statin,Cneo AK release,SUMO Mot1 rescue,Yeast Mot1 SUMO
CN(C)CCNC(=O)c1onc(CSc2ccc(F)c(F)c2)c1C(=O)NCCN(C)C,.,.,.,578,.
O=[N+]([O-])c1ccc(Cl)c(CN2CCCCCC2)c1,.,.,.,.,/
CCOC(=O)c1c(NC(=S)Nc2cccnc2)sc(C)c1C,.,/,/,.,/
O=C(Cn1c(-c2cncs2)nc2ccccc21)NCc1ccccc1,.,.,.,.,/
COc1ccc(S(=O)(=O)n2nc(-c3ccc(Cl)cc3)cc2N)cc1OC,.,.,.,388,.
Cn1cc(C(=O)N2CCCC(Nc3ccc(F)cc3)C2)c2ccccc21 (centres undefined),.,.,.,662.5,.
CCOC(=O)c1cnc2ccc(Cl)cc2c1N1CCN(C)CC1,.,.,.,616,.
CN(C)C(=O)c1c2c(nc3ccccc13)CCCC2,.,/,/,+,.
CCOC(=O)c1sc2ncn(C(CC)C(=O)OCC)c(=O)c2c1C (centres undefined),.,.,.,592.2,.
CCN(Cc1cc2cc(OC)ccc2[nH]c1=O)C(=O)Cc1ccc(OC)cc1,.,.,.,.,/
